≈ marks a conversion by molar mass, not a printed value.
How the values were obtained:
[1] = test system: Enterococcus faecalis; assay: Antibacterial activity against Enterococcus faecalis isolated from human after 24 hrs by microdilution method; type: functional
Outline: (§1)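 Broth microdilution in 96-well plates. Bacterial suspensions were adjusted in sterile saline to 1.0 × 10⁵ CFU/ml, prepared daily and kept at 4 °C. Compound was added to LB broth with 1.0 × 10⁴ CFU per well and shaken at 160 rpm for 24 h at […] (so in the source). MIC is the lowest concentration with no visible growth under a binocular microscope. OD655 was also read. Duplicate, repeated three times.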

[2] = test system: Escherichia coli; assay: Antibacterial activity against Escherichia coli ATCC 35210 incubated for 24 hrs followed by serial sub-cultivation for 24 hrs by microdilution; type: functional; conditions: ATCC 35210, 24 h
Outline: (§2)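 MBC: after the 24 h LB broth microdilution (1.0 × 10⁴ CFU per well, 160 rpm), wells were serially sub-cultured into fresh broth plates and incubated a further 24 h. MBC is the lowest concentration with no visible growth, taken as 99.5% killing of the original inoculum. Duplicate, repeated three times.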

[3] = test system: Bacillus cereus; assay: Antibacterial activity against clinical isolate of Bacillus cereus incubated for 24 hrs followed by serial sub-cultivation for 24 hrs by microdilution; type: functional; outline: as §2
[4] = test system: Micrococcus flavus; assay: Antibacterial activity against Micrococcus flavus ATCC 10240 incubated for 24 hrs followed by serial sub-cultivation for 24 hrs by microdilution; type: functional; conditions: ATCC 10240, 24 h; outline: as §2
[5] = test system: Aspergillus ochraceus; assay: Antifungal activity against Aspergillus ochraceus ATCC 12066 incubated for 72 hrs followed by serial sub-cultivation for 72 hrs by serial dilution technique; type: functional; conditions: ATCC 12066, 72 h
Outline: (§3)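 MFC: material from 72 h malt broth microdilution wells was serially sub-cultured into fresh broth plates and incubated a further 72 h at 28 °C. Fungicidal concentration is taken from growth after sub-culture. Duplicate, repeated three times.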

[6] = test system: Penicillium ochrochloron; assay: Ratio of bifonazole to compound for Penicillium ochrochloron ATCC 9112; type: functional
[7] = test system: Salmonella typhimurium; assay: Antibacterial activity against Salmonella Typhimurium ATCC 13311 incubated for 24 hrs followed by serial sub-cultivation for 24 hrs by microdilution; type: functional, Salmonella enterica subsp. enterica serovar Typhimurium; conditions: Salmonella enterica, ATCC 13311, 24 h; outline: as §2
[8] = test system: Listeria monocytogenes; assay: Antibacterial activity against Listeria monocytogenes NCTC 7973 incubated for 24 hrs followed by serial sub-cultivation for 24 hrs by microdilution; type: functional; conditions: NCTC 7973, 24 h; outline: as §2
[9] = test system: Pseudomonas aeruginosa; assay: Antibacterial activity against Pseudomonas aeruginosa ATCC 27853 incubated for 24 hrs followed by serial sub-cultivation for 24 hrs by microdilution; type: functional; conditions: ATCC 27853, 24 h; outline: as §2
[10] = test system: Aspergillus flavus; assay: Antifungal activity against Aspergillus flavus ATCC 9643 incubated for 72 hrs followed by serial sub-cultivation for 72 hrs by serial dilution technique; type: functional; conditions: ATCC 9643, 72 h; outline: as §3
[11] = test system: Staphylococcus aureus; assay: Antibacterial activity against Staphylococcus aureus ATCC 6538 after 24 hrs by microdilution method; type: functional; conditions: ATCC 6538, 24 h; outline: as §1
[12] = test system: Staphylococcus aureus; assay: Antibacterial activity against Staphylococcus aureus ATCC 6538 incubated for 24 hrs followed by serial sub-cultivation for 24 hrs by microdilution method; type: functional; conditions: ATCC 6538, 24 h; outline: as §2
[13] = test system: Candida albicans; assay: Ratio of ketoconazole to compound for Candida albicans isolated from human; type: functional
[14] = test system: Aspergillus flavus; assay: Antifungal activity against Aspergillus flavus ATCC 9643 after 72 hrs by serial dilution technique; type: functional; conditions: ATCC 9643, 72 h
Outline: (§4)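 Modified microdilution in 96-well plates. Fungi were kept on malt agar at 4 °C. Spores were washed off in sterile 0.85% saline with 0.1% Tween 80. Compounds were dissolved at 1 mg/ml in 5% DMSO with 0.1% Tween 80 and added to malt broth with inoculum. Plates were shaken at 160 rpm for 72 h at 28 °C. Duplicate, repeated three times.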

[15] = test system: Aspergillus ochraceus; assay: Antifungal activity against Aspergillus ochraceus after 72 hrs by serial dilution technique
[16] = test system: Trichoderma viride; assay: Antifungal activity against Trichoderma viride IAM 5061 after 72 hrs by serial dilution technique; type: functional; conditions: IAM 5061, 72 h; outline: as §4
[17] = test system: Talaromyces funiculosus; assay: Antifungal activity against Penicillium funiculosum ATCC 36839 after 72 hrs by serial dilution technique; type: functional; conditions: ATCC 36839, 72 h; outline: as §4
[18] = test system: Aspergillus ochraceus; assay: Ratio of ketoconazole to compound for Aspergillus ochraceus ATCC 12066; type: functional
[19] = test system: Salmonella typhimurium; assay: Antibacterial activity against Salmonella Typhimurium ATCC 13311 after 24 hrs by microdilution method; type: functional, Salmonella enterica subsp. enterica serovar Typhimurium; conditions: Salmonella enterica, ATCC 13311, 24 h; outline: as §1
[20] = test system: Penicillium ochrochloron; assay: Antifungal activity against Penicillium ochrochloron ATCC 9112 incubated for 72 hrs followed by serial sub-cultivation for 72 hrs by serial dilution technique; type: functional; conditions: ATCC 9112, 72 h; outline: as §3
[21] = test system: Micrococcus flavus; assay: Antibacterial activity against Micrococcus flavus ATCC 10240 after 24 hrs by microdilution method; type: functional; conditions: ATCC 10240, 24 h; outline: as §1
[22] = test system: Aspergillus niger; assay: Antifungal activity against Aspergillus niger ATCC 6275 after 72 hrs by serial dilution technique; type: functional; conditions: ATCC 6275, 72 h; outline: as §4
[23] = test system: Bacillus cereus; assay: Antibacterial activity against clinical isolate of Bacillus cereus after 24 hrs by microdilution method; type: functional; outline: as §1
[24] = test system: Aspergillus niger; assay: Ratio of bifonazole to compound for Aspergillus niger ATCC 6275; type: functional
[25] = test system: Pseudomonas aeruginosa; assay: Ratio of ampicillin MIC to compound MIC for Pseudomonas aeruginosa ATCC 27853; type: functional
[26] = test system: Aspergillus ochraceus; assay: Antifungal activity against Aspergillus ochraceus ATCC 12066 after 72 hrs by serial dilution technique; type: functional; conditions: ATCC 12066, 72 h; outline: as §4
[27] = test system: Trichoderma viride; assay: Ratio of bifonazole to compound for Trichoderma viride IAM 5061; type: functional
[28] = test system: Aspergillus niger; assay: Antifungal activity against Aspergillus niger ATCC 6275 incubated for 72 hrs followed by serial sub-cultivation for 72 hrs by serial dilution technique; type: functional; conditions: ATCC 6275, 72 h; outline: as §3
[29] = test system: Aspergillus fumigatus; assay: Antifungal activity against Aspergillus fumigatus isolated from human incubated for 72 hrs followed by serial sub-cultivation for 72 hrs by serial dilution technique; type: functional; outline: as §3
[30] = test system: Talaromyces funiculosus; assay: Ratio of bifonazole to compound for Penicillium funiculosum ATCC 36839; type: functional
[31] = test system: Aspergillus ochraceus; assay: Ratio of bifonazole to compound for Aspergillus ochraceus ATCC 12066; type: functional
[32] = test system: Penicillium ochrochloron; assay: Antifungal activity against Penicillium ochrochloron ATCC 9112 after 72 hrs by serial dilution technique; type: functional; conditions: ATCC 9112, 72 h; outline: as §4
[33] = test system: Aspergillus fumigatus; assay: Ratio of ketoconazole to compound for Aspergillus fumigatus isolated from human; type: functional
[34] = test system: Talaromyces funiculosus; assay: Antifungal activity against Penicillium funiculosum ATCC 36839 incubated for 72 hrs followed by serial sub-cultivation for 72 hrs by serial dilution technique; type: functional; conditions: ATCC 36839, 72 h; outline: as §3
[35] = test system: Listeria monocytogenes; assay: Antibacterial activity against Listeria monocytogenes NCTC 7973 after 24 hrs by microdilution method; type: functional; conditions: NCTC 7973, 24 h; outline: as §1
[36] = test system: Trichoderma viride; assay: Antifungal activity against Trichoderma viride IAM 5061 incubated for 72 hrs followed by serial sub-cultivation for 72 hrs by serial dilution technique; type: functional; conditions: IAM 5061, 72 h; outline: as §3
[37] = test system: Candida albicans; assay: Ratio of bifonazole to compound for Candida albicans isolated from human; type: functional
[38] = test system: Candida albicans; assay: Antifungal activity against Candida albicans isolated from human after 72 hrs by serial dilution technique; type: functional; outline: as §4
[39] = test system: Escherichia coli; assay: Antibacterial activity against Escherichia coli ATCC 35210 after 24 hrs by microdilution method; type: functional; conditions: ATCC 35210, 24 h; outline: as §1
[40] = test system: Penicillium ochrochloron; assay: Ratio of ketoconazole to compound for Penicillium ochrochloron ATCC 9112; type: functional
[41] = test system: Enterococcus faecalis; assay: Antibacterial activity against Enterococcus faecalis isolated from human incubated for 24 hrs followed by serial sub-cultivation for 24 hrs by microdilution; type: functional; outline: as §2
[42] = test system: Candida albicans; assay: Antifungal activity against Candida albicans isolated from human incubated for 72 hrs followed by serial sub-cultivation for 72 hrs by serial dilution technique; type: functional; outline: as §3
[43] = test system: Pseudomonas aeruginosa; assay: Antibacterial activity against Pseudomonas aeruginosa ATCC 27853 after 24 hrs by microdilution method; type: functional; conditions: ATCC 27853, 24 h; outline: as §1

In the case of CCCNc1nc(C)c(C(=O)/C=C/c2ccccc2)s1, the MIC [1] is reported as 90 µM (≈ 25.8 µg/mL), the MBC [2] is reported as 88 µM (≈ 25.2 µg/mL) and the MBC [3] is reported as 70 µM (≈ 20 µg/mL). For the same compound, the MBC [4] was 105 µM (≈ 30.1 µg/mL), the MFC [5] was 52.4 µM (≈ 15 µg/mL) and the Ratio [6] was 10. For the same compound, the MBC [7] was 90 µM (≈ 25.8 µg/mL), the MBC [8] was 105 µM (≈ 30.1 µg/mL) and the MBC [9] was 90 µM (≈ 25.8 µg/mL). The MFC [10] was 70 µM (≈ 20 µg/mL), the MIC [11] was 90 µM (≈ 25.8 µg/mL) and the MBC [12] was 105 µM (≈ 30.1 µg/mL). For the same compound, the Ratio [13] was 10, the MIC [14] was 52.4 µM (≈ 15 µg/mL) and the MIC [15] was 52.4 µM (≈ 15 µg/mL). For the same compound, the MIC [16] was 26.2 µM (≈ 7.5 µg/mL), the MIC [17] was 52.4 µM (≈ 15 µg/mL) and the Ratio [18] was 10. For the same compound, the MIC [19] was 70 µM (≈ 20 µg/mL), the MFC [20] was 70 µM (≈ 20 µg/mL) and the MIC [21] was 70 µM (≈ 20 µg/mL). The MIC [22] was 52.4 µM (≈ 15 µg/mL), the MIC [23] was 35 µM (≈ 10 µg/mL) and the Ratio [24] was 10. For the same compound, the Ratio [25] was 10, the MIC [26] was 35 µM (≈ 10 µg/mL) and the Ratio [27] was 10. For the same compound, the MFC [28] was 70 µM (≈ 20 µg/mL), the MFC [29] was 70 µM (≈ 20 µg/mL) and the Ratio [30] was 10. The Ratio [31] was 10, the MIC [32] was 35 µM (≈ 10 µg/mL) and the Ratio [33] was 10. The MFC [34] was 70 µM (≈ 20 µg/mL), the MIC [35] was 90 µM (≈ 25.8 µg/mL) and the MFC [36] was 35 µM (≈ 10 µg/mL). It also gave a Ratio [37] of 10, an MIC [38] of 35 µM (≈ 10 µg/mL) and an MIC [39] of 70 µM (≈ 20 µg/mL). For the same compound, the Ratio [40] was 10, the MBC [41] was 90 µM (≈ 25.8 µg/mL) and the MFC [42] was 70 µM (≈ 20 µg/mL). It also gave an MIC [43] of 70 µM (≈ 20 µg/mL).
